Measured values taken from publication PMC3262149 (Angewandte Chemie (International Ed. in English), 2011).
Square brackets hold non-standard residues; d marks the D form. Side chains are listed from the residue outwards. Peptide text beside a SMILES is read from it. * marks the point of attachment. X1 = O=C(CCS[C@@H]1O[C@H](CO)[C@H](O)[C@H](O)[C@H]1O)*; βGal = OC[C@H]1O[C@@H](*)[C@H](O)[C@@H](O)[C@H]1O; Mpa = O=C(O)CCS

How the values were obtained:
[1] = biological target: T1, P. aeruginosa lectin LecA (Pseudomonas aeruginosa, UniProt Q05097); assay: Isothermal titration calorimetry; assay type: binding; details: for n′ (stoichiometry, number of occupied lectin galactose binding sites per dendrimer) / ΔH / −T ΔS / r.p./n = (Kd(D-galactose)/Kd(ligand))/n: ITC; for n′ (stoichiometry, number of occupied lectin galactose binding sites per dendrimer) / ΔH / −T ΔS: 0.1 M Tris base, pH 7.5, 25 mM CaCl2, 25 °C, average of two independent runs; for r.p./n = (Kd(D-galactose)/Kd(ligand))/n: relative to D-galactose, per galactose residue
T1 sequence (Q05097 1-122): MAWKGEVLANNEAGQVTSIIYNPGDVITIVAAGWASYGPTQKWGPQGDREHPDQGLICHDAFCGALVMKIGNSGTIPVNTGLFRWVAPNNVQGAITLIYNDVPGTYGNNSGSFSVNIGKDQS

[2] = biological target: T1, P. aeruginosa lectin LecA; assay: Hemagglutination inhibition assay; assay type: biochemical; details: relative to D-galactose
Procedure, shortened: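 Twofold serial dilutions of test compound were preincubated with LecA for 30 min at 4 °C. Rabbit erythrocytes (5 % solution in PBS) were then added and incubated 1 h at RT. MIC was taken as the highest dilution giving complete inhibition of hemagglutination.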

| Structure (SMILES) | n′ (stoichiometry, number of occupied lectin galactose binding sites per dendrimer) [1] | ΔH [1] | −T ΔS [1] | r.p./n, relative potency per galactose residue = (MIC(D-galactose)/MIC(ligand))/n [2] | Kd [1] | r.p./n = (Kd(D-galactose)/Kd(ligand))/n [1] |
| --- | --- | --- | --- | --- | --- | --- |
| O=C[C@H](O)[C@@H](O)[C@@H](O)[C@H](O)CO [D-galactose] | 1.1±0.1 | -8.4 ± 0.1 kcal/mol | 2.3 ± 0.4 kcal/mol |  |  |  |
| CC[C@H](C)[C@H](NC(=O)[C@H](CCCCN)NC(=O)[C@H](Cc1ccccc1)NC(=O)[C@H](CCCCNC(=O)[C@H](CC(C)C)NC(=O)[C@@H]1CCCN1C(=O)[C@H](CCCCN)NC(=O)CCS[C@@H]1O[C@H](CO)[C@H](O)[C@H](O)[C@H]1O)NC(=O)[C@H](CC(C)C)NC(=O)[C@@H]1CCCN1C(=O)[C@H](CCCCN)NC(=O)CCS[C@@H]1O[C@H](CO)[C@H](O)[C@H](O)[C@H]1O)C(N)=O [GalBG1] ([Mpa](βGal)KPLK([Leu-Pro-Lys-X1])FKI-NH2) | 2.5±0.3 | -8.3 ± 0.4 kcal/mol | 0.7 ± 0.4 kcal/mol | 2.5 | 2100 ± 1000 nM | 20.5 |
| CC(C)S[C@@H]1O[C@H](CO)[C@H](O)[C@H](O)[C@H]1O [IPTG, isopropyl-β-thiogalactoside] | 1.1±0.1 | -8.9 ± 0.5 kcal/mol | 2.8 ± 0.5 kcal/mol | 2.8 |  | 2.7 |
| O=[N+]([O-])c1ccc(O[C@@H]2O[C@H](CO)[C@H](O)[C@H](O)[C@H]2O)cc1 [NPG, p-nitrophenyl-β-galactoside] | 0.9±0 | -10.0 ± 0.1 kcal/mol | 3.4 ± 0.1 kcal/mol | 5.7 |  | 6.2 |
